# pIC50: −log10 of the molar value.
# Experiment: Nitric oxide scavenging activity by naphthylethylenediamine dihydrochloride based Griesse-Ilosavay method relative to ascorbic acid
# Method in brief: (§1)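 Modified Griess-Ilosavay assay. Test sample in DMSO was mixed with potassium phosphate buffer (10 mM, pH 7.4) and sodium nitroprusside (10 mM stock), then incubated at 25 °C for 150 min to form nitrite. Sulphanilic acid reagent (0.33%) and N-(1-naphthyl)ethylenediamine dihydrochloride (0.1% w/v) were added, and the mixture stood 1–2 min. Absorbance was read at 546 nm against a blank. Ascorbic acid was the positive control and DMSO the blank. IC50 was obtained by […].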
row,Compound,Ratio IC50
1,Cn1c(O)c(C(C2=C(O)CC(C)(C)CC2=O)c2ccc(Cl)cc2Cl)c(=O)n(C)c1=O (centres undefined),500

# Experiment: Nitric oxide scavenging activity by naphthylethylenediamine dihydrochloride based Griesse-Ilosavay method
# Method in brief: as §1
row,Compound,pIC50
1,Cc1ccc(C(c2c(O)n(C)c(=O)n(C)c2=O)c2c(O)n(C)c(=O)n(C)c2=O)cc1,3.64
2,Cc1ccc(C(C2=C(O)CC(C)(C)CC2=O)c2c(O)[nH]c(=O)[nH]c2=O)cc1 (centres undefined),3.36
3,CC1(C)CC(=O)C(C(c2ccccc2)c2c(O)[nH]c(=O)[nH]c2=O)=C(O)C1 (centres undefined),3.44
4,Cn1c(O)c(C(c2ccc([N+](=O)[O-])cc2)c2c(O)n(C)c(=O)n(C)c2=O)c(=O)n(C)c1=O,4.16
5,O=c1[nH]c(O)c(C(c2ccc(Cl)cc2)c2c(O)[nH]c(=O)[nH]c2=O)c(=O)[nH]1,3.52
6,Cc1ccc(C(c2c(O)[nH]c(=O)[nH]c2=O)c2c(O)[nH]c(=O)[nH]c2=O)cc1,3.42
7,COc1ccc(C(c2c(O)n(C)c(=O)n(C)c2=O)c2c(O)n(C)c(=O)n(C)c2=O)cc1,3.63
8,Cn1c(O)c(C(C2=C(O)CC(C)(C)CC2=O)c2ccc(Cl)cc2Cl)c(=O)n(C)c1=O (centres undefined),3.76
9,CC1(C)CC(=O)C(C(C2=C(O)CC(C)(C)CC2=O)c2ccc([N+](=O)[O-])cc2)=C(O)C1,3.55
10,Cn1c(O)c(C(c2ccc3ccccc3c2)c2c(O)n(C)c(=O)n(C)c2=O)c(=O)n(C)c1=O,4.10
11,Cn1c(O)c(C(C2=C(O)CC(C)(C)CC2=O)c2ccccc2)c(=O)n(C)c1=O (centres undefined),3.54
12,COc1ccc(C(c2c(O)[nH]c(=O)[nH]c2=O)c2c(O)[nH]c(=O)[nH]c2=O)cc1,3.69
13,O=Cc1ccc(C(c2c(O)[nH]c(=O)[nH]c2=O)c2c(O)[nH]c(=O)[nH]c2=O)cc1,3.48
14,O=C1O[C@H]([C@@H](O)CO)C(O)=C1O [ASCORBIC ACID],3.21
15,Cc1cccc(C(c2c(O)n(C)c(=O)n(C)c2=O)c2c(O)n(C)c(=O)n(C)c2=O)c1,3.76
16,Cn1c(O)c(C(c2ccc(O)cc2)c2c(O)n(C)c(=O)n(C)c2=O)c(=O)n(C)c1=O,3.51
17,CC1(C)CC(=O)C(C(c2ccc(C=O)cc2)c2c(O)[nH]c(=O)[nH]c2=O)=C(O)C1 (centres undefined),3.36
18,O=c1[nH]c(O)c(C(c2ccc3ccccc3c2)c2c(O)[nH]c(=O)[nH]c2=O)c(=O)[nH]1,3.51
19,Cn1c(O)c(C(c2ccc(Cl)cc2)c2c(O)n(C)c(=O)n(C)c2=O)c(=O)n(C)c1=O,4.12
20,Cn1c(O)c(C(C2=C(O)CC(C)(C)CC2=O)c2ccc([N+](=O)[O-])cc2)c(=O)n(C)c1=O (centres undefined),3.33
21,Cn1c(O)c(C(c2ccc(C=O)cc2)c2c(O)n(C)c(=O)n(C)c2=O)c(=O)n(C)c1=O,3.95
22,Cn1c(O)c(C(C2=C(O)CC(C)(C)CC2=O)c2ccc(C=O)cc2)c(=O)n(C)c1=O (centres undefined),3.42
23,Cn1c(O)c(C(c2cccc(Br)c2)c2c(O)n(C)c(=O)n(C)c2=O)c(=O)n(C)c1=O,4.15

# From ChEMBL document CHEMBL3352396, “Zwitterionic pyrimidinium adducts as antioxidants with therapeutic potential as nitric oxide scavenger” (Eur J Med Chem, 2014)
